Measured values reported in ChEMBL document CHEMBL1124499, “Metabolism of 3-(p-chlorophenyl)pyrrolidine. Structural effects in conversion of a prototype gamma-aminobutyric acid prodrug to lactam and gamma-aminobutyric acid type metabolites” (J Med Chem, 1989).
Calls of active or inactive are those of the source.

Columns and labels:
Mus musculus [1] = species on record: Mus musculus; assay: Anticonvulsant activity by using bicuculline test in mice; Inactive; type: functional, organism-based
Mus musculus [2] = assay: Anticonvulsant activity by using subcutaneous pentylenetetrazole (Metrazol) seizure threshold test in mice; Inactive; type: functional, organism-based
Mus musculus [3] = assay: Anticonvulsant activity by using subcutaneous pentylenetetrazole (Metrazol) seizure threshold test in mice; type: functional; conditions: for ED50: sc
Rattus norvegicus [4] = species on record: Rattus norvegicus; assay: Amount of metabolite produced in brain of rat at a concentration of 700 g of the compound; type: functional
Mus musculus [5] = species on record: Mus musculus; assay: Anticonvulsant activity by using maximal electroshock seizure test in mice; type: functional
Rattus norvegicus [6] = species on record: Rattus norvegicus; assay: Amount of metabolite produced in brain of rat at a concentration of 12000 g of the compound; type: functional
Mus musculus [7] = species on record: Mus musculus; assay: Anticonvulsant activity by using rotarod toxicity test in mice; type: functional
Rattus norvegicus [8] = species on record: Rattus norvegicus; assay: Amount of metabolite produced in liver of rat at a concentration of 700 g of the compound; type: functional
Rattus norvegicus [9] = species on record: Rattus norvegicus; assay: Amount of metabolite produced in liver of rat at a concentration of 12000 g of the compound; type: functional
Rattus norvegicus [10] = species on record: Rattus norvegicus; assay: Amount of metabolite alpha-baclofen lactam produced in brain of rat at a concentration of 700 g of the compound; type: functional
Rattus norvegicus [11] = assay: Number of rats died by pretreatment with 55 mg/kg of compound (ip) in the presence of isoniazid after 63 mins out of 6 rats tested; type: functional
In short: (§1)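 Male Wistar rats were pretreated with test agent at 55 mg/kg ip (200 mg/mL in saline or DMSO), then given isoniazid 425 mg/kg sc (180 mg/mL in saline).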

Rattus norvegicus [12] = assay: In vivo formation of baclofen in 0-3 hr after administration of 55 mg/kg of compound intraperitoneally into 2 rats; type: functional, organism-based; set-up: dose 55 mg/kg
In short: (§2)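 Male Wistar rats housed in metabolism cages were given 55 mg/kg prodrug ip. Urine was collected at 3 and 6 h and assayed by HPLC/EC; cumulative amount is reported per rat. One rat was decapitated at 3 h, and its brain was homogenized in Tris-KCl and assayed by HPLC/EC.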

Rattus norvegicus [13] = assay: In vivo formation of alpha-baclofen in 0-3 hr after administration of 55 mg/kg of compound intraperitoneally into 2 rats; type: functional, organism-based; set-up: dose 55 mg/kg; in short: as §2
Rattus norvegicus [14] = assay: In vivo formation of alpha-baclofen in 0-3 hr after administration of 55 mg/kg of compound intraperitoneally into 1r at; type: functional, organism-based; set-up: dose 55 mg/kg; in short: as §2
Rattus norvegicus [15] = assay: In vivo formation of baclofen in 2 hr after administration of 5.5 mg/kg of compound intraperitoneally into 4 rats; type: functional, organism-based; set-up: dose 5.5 mg/kg
Rattus norvegicus [16] = assay: In vivo formation of baclofen in 3-6h after administration of 55 mg/kg of compound intraperitoneally into 2 rats; type: functional, organism-based; set-up: dose 55 mg/kg; in short: as §2
Rattus norvegicus [17] = assay: Number of rats displaying convulsions by pretreatment with 55 mg/kg of compound (ip) in the presence of isoniazid after 63 mins out of 6 rats tested; type: functional; in short: as §1
Rattus norvegicus [18] = species on record: Rattus norvegicus; assay: Amount of metabolite alpha-baclofen lactam produced in liver of rat at a concentration of 700 g of the compound; type: functional
Rattus norvegicus [19] = species on record: Rattus norvegicus; assay: Amount of metabolite alpha-baclofen lactam produced in liver of rat at a concentration of 12000 g of the compound; type: functional
Rattus norvegicus [20] = assay: In vivo formation of alpha-baclofen in 3-6h after administration of 55 mg/kg of compound intraperitoneally into 1r at; type: functional, organism-based; set-up: dose 55 mg/kg; in short: as §2
Rattus norvegicus [21] = species on record: Rattus norvegicus; assay: Amount of metabolite alpha-baclofen produced in brain of rat at a concentration of 700 g of the compound; None detected; type: functional, organism-based
Rattus norvegicus [22] = species on record: Rattus norvegicus; assay: Amount of metabolite alpha-baclofen lactam produced in brain of rat at a concentration of 12000 g of the compound; type: functional
Rattus norvegicus [23] = assay: In vivo formation of alpha-baclofen in 3-6h after administration of 55 mg/kg of compound intraperitoneally into 2 rats; type: functional, organism-based; set-up: dose 55 mg/kg; in short: as §2
Rattus norvegicus [24] = species on record: Rattus norvegicus; assay: Amount of metabolite alpha-baclofen produced in liver of rat at a concentration of 700 g of the compound; None detected; type: functional, organism-based
Rattus norvegicus [25] = species on record: Rattus norvegicus; assay: Amount of metabolite alpha-baclofen produced in liver of rat at a concentration of 12000 g of the compound; None detected; type: functional, organism-based
Rattus norvegicus [26] = assay: In vivo formation of baclofen in 3-6h after administration of 55 mg/kg of compound intraperitoneally into 1r at; type: functional, organism-based; set-up: dose 55 mg/kg; in short: as §2
Rattus norvegicus [27] = assay: In vivo formation of baclofen in 0-3 hr after administration of 55 mg/kg of compound intraperitoneally into 1r at; type: functional, organism-based; set-up: dose 55 mg/kg; in short: as §2
Rattus norvegicus [28] = species on record: Rattus norvegicus; assay: Amount of metabolite alpha-baclofen produced in brain of rat at a concentration of 12000 g of the compound; None detected; type: functional, organism-based
Rattus norvegicus [29] = assay: In vivo formation of baclofen in 3h after administration of 55 mg/kg of compound intraperitoneally into 3 rats; type: functional, organism-based; set-up: dose 55 mg/kg; in short: as §2
Rattus norvegicus [30] = assay: In vivo formation of baclofen in 4 hr after administration of 5.5 mg/kg of compound intraperitoneally into 4 rats; type: functional, organism-based; set-up: dose 5.5 mg/kg
Mus musculus [31] = species on record: Mus musculus; assay: Anticonvulsant activity by using bicuculline test in mice; type: functional
Rattus norvegicus [32] = assay: Number of rats displaying convulsions by pretreatment with 55 mg/kg of compound (ip) in the presence of isoniazid after 49 mins out of 8 rats tested; type: functional; in short: as §1
Rattus norvegicus [33] = assay: Number of rats died by pretreatment with 55 mg/kg of compound (ip) in the presence of isoniazid after 49 mins out of 8 rats tested; type: organism-based; set-up: dose 55 mg/kg; conditions: in vivo; in short: as §1

## O=C1NC(=O)C(c2ccccc2)(c2ccccc2)N1
Mus musculus [1]
  ED50: inactive
Mus musculus [2]
  ED50: inactive

## NCC(CC(=O)O)c1ccc(Cl)cc1 (centres undefined) [BACLOFEN]
Mus musculus [3]
  Dose: 50 mg/kg
Rattus norvegicus [4]
  Activity: 0.162 µg/mL
Mus musculus [5]
  ED50: > 600 mg/kg
Rattus norvegicus [6]
  Activity: 0.097 µg/mL
Mus musculus [7]
  TD50: 47 mg/kg
Rattus norvegicus [8]
  Activity: 0.197 µg/mL
Rattus norvegicus [9]
  Activity: 0.13 µg/mL

## Clc1ccc(C2CCNC2)cc1 (centres undefined)
Rattus norvegicus [10]
  Activity: 0.5 µg/mL
Rattus norvegicus [11]
  Activity: 0
Rattus norvegicus [12]
  Concentration: 0 µg/mL
Rattus norvegicus [13]
  Concentration: 0 µg/mL
Rattus norvegicus [14]
  Concentration: 0.5 µg/mL
Rattus norvegicus [15]
  Concentration: 0.04 µg/mL
Rattus norvegicus [16]
  Concentration: 9.4 µg/mL
Rattus norvegicus [17]
  Activity: 6
Rattus norvegicus [18]
  Activity: 46.7 µg/mL
Rattus norvegicus [19]
  Activity: 24.5 µg/mL
Rattus norvegicus [20]
  Concentration: 2.6 µg/mL
Rattus norvegicus [21]
  Activity: Not detected
Rattus norvegicus [22]
  Activity: 0.21 µg/mL
Rattus norvegicus [23]
  Concentration: 2.3 µg/mL
Rattus norvegicus [24]
  Activity: Not detected
Rattus norvegicus [25]
  Activity: Not detected
Rattus norvegicus [26]
  Concentration: 16 µg/mL
Rattus norvegicus [27]
  Concentration: 2 µg/mL
Rattus norvegicus [28]
  Activity: Not detected
Rattus norvegicus [29]
  Concentration: 24.3 ng/g
Rattus norvegicus [30]
  Concentration: 0.12 µg/mL

## NC(=O)CCC/N=C(\c1ccc(Cl)cc1)c1cc(F)ccc1O [PROGABIDE]
Mus musculus [31]
  ED50: 20 mg/kg
Mus musculus [3]
  ED50: 30 mg/kg
Mus musculus [5]
  ED50: 75 mg/kg

## CCCC(CCC)C(=O)O [VALPROIC ACID]
Mus musculus [31]
  ED50: 360 mg/kg
Mus musculus [3]
  ED50: 149 mg/kg

## O=C1CC(c2ccc(Cl)cc2)CN1 (centres undefined)
Mus musculus [31]
  ED50: 143 mg/kg
Mus musculus [3]
  ED50: 41 mg/kg
Rattus norvegicus [4]
  Activity: 2.11 µg/mL
Mus musculus [5]
  ED50: 68 mg/kg
Rattus norvegicus [32]
  Activity: 2
Rattus norvegicus [33]
  No. of rats died: 1
Rattus norvegicus [6]
  Activity: 0.28 µg/mL
Mus musculus [7]
  TD50: 117 mg/kg
Rattus norvegicus [8]
  Activity: 26.4 µg/mL
Rattus norvegicus [9]
  Activity: 14.6 µg/mL

## CCC1(c2ccccc2)C(=O)NC(=O)NC1=O [PHENOBARBITAL]
Mus musculus [31]
  ED50: 38 mg/kg
Mus musculus [3]
  ED50: 13 mg/kg
Mus musculus [5]
  ED50: 22 mg/kg
Mus musculus [7]
  TD50: 69 mg/kg
